# Bioassay records (PubChem)
# EP2 antag: human EP2 receptor antagonists, primary screen, TR-FRET cAMP, C6 glioma cells; inhibition, % at 25 µM; actives 0.52% (n = 260,000); C6 glioma cells expressing human EP2; cells stimulated with saturating PGE2; Prostaglandin E2 receptor EP2 subtype (Homo sapiens), P43116;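 active means percent inhibition above 40 after rounding to a whole number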;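 further: rat C6 glioma host cells with rolipram phosphodiesterase inhibitor present; the protocol text gives 20 µM as final concentration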
# Target sequence (P43116 whole entry, looked up): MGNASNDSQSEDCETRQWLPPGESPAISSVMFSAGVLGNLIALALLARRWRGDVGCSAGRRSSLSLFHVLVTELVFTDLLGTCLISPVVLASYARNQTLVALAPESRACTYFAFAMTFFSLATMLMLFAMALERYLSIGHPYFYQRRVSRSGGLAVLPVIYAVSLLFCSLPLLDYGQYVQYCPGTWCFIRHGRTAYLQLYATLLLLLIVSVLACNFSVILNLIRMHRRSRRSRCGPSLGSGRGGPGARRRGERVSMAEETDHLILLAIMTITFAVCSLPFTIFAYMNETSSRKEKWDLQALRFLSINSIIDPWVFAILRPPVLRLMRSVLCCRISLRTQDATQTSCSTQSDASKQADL
# EP2 modulator: EP2 receptor modulators, cAMP readout, primary screen, cell-based, HTRF cAMP, PGE2 stimulation; EP2-expressing cells, cAMP HTRF FRET, PGE2 co-stimulation; induction, % at 25 µM; Prostaglandin E2 receptor EP2 subtype (Homo sapiens), P43116; actives 0.83% (n = 260,000); AID 940, 2007;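 active means compounds whose cAMP rise, as percent of the full-agonist control response, exceeds 60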;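 further: rat C6 glioma line stably carrying human EP2 under a CMV promoter; the protocol text gives 20 µM as final concentration; 100% = response of wells given 1 µM PGE2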
# MC4R barr agon: MC4R agonists recruiting beta-arrestin, primary screen, cell-based, luminescence, agonist arm of biased-ligand search. U2OS MC4R beta-arrestin complementation; percent of melanotan II response, DMSO zero. Melanocortin receptor 4 (Homo sapiens), P32245. actives 0.98% (n = 360,000). activation, % at 8.9 µM;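 active means activation above a per-plate cutoff, the mean activation of sample wells on that plate plus 3 SD, cut at about 8% in these data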
# Target sequence (P32245 whole entry, looked up): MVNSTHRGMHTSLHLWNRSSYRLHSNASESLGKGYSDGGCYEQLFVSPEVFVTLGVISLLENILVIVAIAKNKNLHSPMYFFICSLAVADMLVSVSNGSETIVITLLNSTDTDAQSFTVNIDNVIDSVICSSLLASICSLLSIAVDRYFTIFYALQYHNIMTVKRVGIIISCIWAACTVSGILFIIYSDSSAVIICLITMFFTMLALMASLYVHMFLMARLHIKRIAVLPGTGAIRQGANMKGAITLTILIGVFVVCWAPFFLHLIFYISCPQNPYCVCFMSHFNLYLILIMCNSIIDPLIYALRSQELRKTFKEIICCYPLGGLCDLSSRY
# T cell HTS: modulators of CD8 T cell-vesicle binding, primary screen, mouse 2C CD8+ T cells, flow cytometry; 2C CD8+ T cell-vesicle binding; hits give low values; response (vesicle binding), % at 7 µM; actives 0.068% (n = 330,000);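 active means response, share of CD8 T cells binding vesicles, and their 90th percentile fluorescence all below set limits, cut at about 80% in these data, passing the limit was not always enough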;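 further: values below 100% mean blocked vesicle binding to the CD8+ T cells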
#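 Assay system: 2C TCR transgenic mouse naive CD8+ T cells, MACS-purified | Read-out: CD8+ gate FL2 mean fluorescence as % of same-row positive control | Signal: High-throughput flow cytometry with anti-B7-1 and anti-CD8 staining | Timing: Binding step 1.5 h, 37 °C, antibody labelling 20 min, ice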
# MC4R antag cAMP: MC4R antagonists of cAMP signaling, primary screen, cell-based, TR-FRET, antagonist arm of biased-ligand search; Melanocortin receptor 4 (Homo sapiens), P32245; actives 0.48% (n = 360,000); MC4R-expressing cells, MTII-stimulated cAMP, LANCE TR-FRET; inhibition, % at 6.5 µM;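 active means inhibition above its plate's cutoff, the mean of tested wells on that plate plus 3 SD, cut at about 29% in these data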;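 further: 0% = Melanotan II alone and 100% = Melanotan II plus saturating MCL0020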
#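 system = U2OS cells with stable human MC4R expression | also added = Melanotan II challenge after compound preincubation | dosing = one concentration, 6.5 µM nominal | incubation = compound 30 min, challenge 1 h, detection 1 h | measured by = TR-FRET with Eu-cAMP and labeled anti-cAMP, 671 nm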
# Granule exo inh: LAMP-1 surface exposure blockers, TALL-104 cells – cell-based, flow cytometry, MLPCN library, primary screen | AID 651702, 2012 | inhibition, % at 10 µM | TALL-104 LAMP-1 surface exposure; cells stimulated with thapsigargin and PMA | actives 0.66% (n = 360,000);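 active means inhibition above about 55%, limit read from the data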
# The depositor's hits bear a star; i = inactive; · = no result given; ! = a repeat was not active. An excerpt weighted towards active compounds, which were near 2.6% of everything screened.
SMILES,EP2 antag,EP2 modulator,MC4R barr agon,T cell HTS,MC4R antag cAMP,Granule exo inh
Cc1cc(C)c(O)c(-c2cc(C(=O)Nc3c(C)n(C)n(-c4ccccc4)c3=O)[nH]n2)c1,1.3,14.2,-0.6,373.7,-0.5,-0.7
CC(C)CO/C(=N/S(=O)(=O)c1ccccc1)c1ccccc1,0.8,64.7*,-1.7,i,2.3,-1.9
NC(=S)N/N=C\c1c2ccccc2cc2ccccc12,5.5,-2.4,-1.0,445.4,-5.8,64.6*
COc1ccccc1/C=C1\SC(=S)N(CCC(=O)NCCc2ccc(O)cc2)C1=O,·,·,0.5,619.3,4.2,88.4*
CC(C)(C)n1nnnc1C(c1ccccn1)N(Cc1ccco1)CC1CCCO1 (configuration not stated),28.4,37.5,·,·,·,·
COc1ccc(/C=C(\C#N)C(=O)OCC(=O)Nc2ccc(-c3nc4ccc(C)cc4s3)cc2)cc1,8.4,-60.5,-2.9,208.8,2.7,-3.4
CCOc1ccc(Nc2nc(N)nc(CCl)n2)cc1,10.0,-8.2,12.0*,435.8,10.6,60.2*
Cc1cc(C)c(S(=O)(=O)NC2CC3CCC2C3)c(C)c1 (configuration not stated),·,·,8.5*,202.3,18.6,-21.9
CCOC1=NC(=C(c2ccccc2)c2ccccc2)OC1=O,·,·,-0.3,·,2.8,5.7
Cn1c(=O)c2c(nc(SCC(=O)OCc3ccccc3)n2C)n(C)c1=O,7.0,39.7,0.7,·,4.7,-4.6
Cc1ccc(NC(=S)N/N=C/c2c(C)nn(-c3ccccc3)c2N2CCCC2)cc1,15.3,-0.2,8.6*,694.2,12.2,-2.2
COc1ccc2c(-c3ccccc3)cc(SC(C)C(N)=O)nc2c1 (configuration not stated),12.5,62.2*,0.0,648.7,-8.0,10.5
O=C1c2ccccc2NC(c2ccccc2O)N1c1ccc(F)cc1 (configuration not stated),·,·,0.4,308.6,5.4,1.8
COc1ccc(CCn2c(C)cc(C(=O)CSc3nnnn3-c3ccccc3)c2C)cc1,8.9,25.2,8.7*,435.2,-18.9,1.1
Cc1cccc(N(C(=O)c2snc(C(N)=O)c2N)C(C(=O)NCC2CCCO2)c2ccc(N(C)C)cc2)c1 (configuration not stated),·,·,-2.6,414.7,1.9,97.1*
O=C(/C=C/c1ccccc1)NC1CC2CCCC(C1)N2Cc1cccs1 (configuration not stated),49.1*,-97.0,·,·,·,·
Nc1c(C(=O)NCc2ccc3c(c2)OCO3)nnn1CC(=O)Nc1ccc(Br)cc1,·,·,14.8*,280.6,21.7,-10.0
Cc1cccc(NC(=S)Nc2cccc(C)n2)n1,11.5,27.4,-1.5,288.5,0.4,72.6*
Cc1ccc(C(=O)N2CCCc3ccccc32)c(F)c1F,4.1,61.5*,-1.5,269.4,3.2,4.4
C[C@H]1[C@H](C)OC(=O)C[C@H](O)C[C@H](O)C[C@H](O)CC[C@H](O)[C@H](O)CC(=O)C[C@H](O)[C@H](C(=O)O)[C@H](O)C[C@H](O[C@H]2O[C@@H](C)[C@H](O)[C@@H](N)[C@@H]2O)C=CC=CC=CC=CCCC=CC=C[C@@](C)(O)[C@H]1O,43.9*,19.7,·,·,·,·
COc1ccc([C@H]2[C@H](C(=O)OC(C)(C)C)N3N=Cc4ccccc4C3C23C(=O)c2ccccc2C3=O)cc1OC (some centres not stated),6.8,15.0,-2.8,175.1,3.1,63.4*
COc1ccc(C(O)C2c3c(cc4c(c3OC)OCO4)CCN2C)c(CO)c1OC (configuration not stated),·,·,0.0,·,7.7,-4.4
O=C(CCN1C(=O)/C(=C/c2ccccc2F)SC1=S)NCCc1ccc(O)cc1,·,·,3.1,341.5,1.9,0.9
NC(=O)c1c(NC(=O)Cn2cc([N+](=O)[O-])cn2)sc2c1CCCC2,3.9,-63.2,-2.1,284.7,6.7,-7.1
O=C(NCc1ccc2c(c1)OCO2)C1CCC(CNS(=O)(=O)c2ccccc2)CC1 (configuration not stated),-0.5,5.0,-0.7,181.9,11.5,-5.3
SMILES,EP2 antag,EP2 modulator,MC4R barr agon,T cell HTS,MC4R antag cAMP,Granule exo inh
Cc1c(N=C2C=CC(=O)c3ccccc32)c(=O)n(-c2ccccc2)n1C,3.7,8.0,-0.9,·,-16.0,95.2*
COC(=O)c1cn(C(=O)c2ccc(C)cc2)c2ccccc12,9.5,34.5,-2.0,i,-5.4,-0.7
O=c1c2cn[nH]c2nc(SCc2cc(=O)n3cc(Br)ccc3n2)n1-c1ccc(Br)cc1,16.2,19.7,2.8,265.5,-3.9,6.1
COc1ccc(/C=C/C(=O)NCCn2c(C)cc3ccccc32)cc1OC,114.0*,-40.4,-0.7,525.1,11.2,-2.3
N#Cc1cn(-c2ccccc2)nc1C(=O)c1ccccc1,15.4,62.4*,0.3,574.9,-7.1,-1.5
Oc1cccc(/C=N/N2CCN(C3c4ccccc4-c4ccccc43)CC2)c1,11.1,31.8,4.1,82.2,10.7,-1.3
Clc1ccccc1Cn1nnc2c(N3CCOCC3)nc(C3CC3)nc21,·,30.1,-2.2,281.5,-12.2,-2.8
COc1ccc(CN2CCN(C(=O)CN3C(=O)C4C5C=CC(C5)C4C3=O)CC2)c(OC)c1OC (configuration not stated),11.1,-6.5,0.5,309.9,14.4,-0.9
COc1cccc(Nc2nc(N)nc(CCl)n2)c1,7.5,-30.6,2.3,606.7,2.1,68.2*
O=C(NC1CCCC1)C1CC(c2ccc(F)cc2)=NO1 (configuration not stated),1.7,-17.4,0.4,0.0*,8.3,3.9
COc1nc(Nc2ccc(C(C)=O)cc2)nc(OC)n1,4.4,-18.9,-1.8,387.2,1.7,2.8
O=C(CCCN1C(=O)S/C(=C\c2ccccc2)C1=O)NNC(=O)c1ccccc1O,5.2,-74.2,8.4*,376.2,2.4,2.9
CC1(OC(=O)c2ccc(Cl)nc2)C(=O)C=C2C=C(c3ccc(C#N)cc3)OC=C2C1=O (configuration not stated),15.7,·,·,395.6,·,·
O=C(CCCN1C(=O)/C(=C\c2cccs2)SC1=S)Nc1ccccc1O,·,·,8.9*,·,-2.7,3.0
CCC/C(=N/NC(=O)c1ccc2c(c1)OCO2)c1cccs1,9.8,35.2,-2.0,244.0,4.6,-1.1
Cc1cc(=O)oc(C)c1C(=O)OCC(=O)c1ccccc1,7.6,4.8,-0.6,289.4,-3.6,-3.5
O=c1c2ccccc2nc2oc3ccccc3n12,·,·,-1.2,793.6,0.3,4.1
Cc1c(CCO)c(=O)n2n1CCCC2,·,·,4.2,·,15.7,-16.3
CC(=O)Nc1cc(-c2ccc(CO)cc2)cn2c(-c3ccc(F)c(Cl)c3)cnc12,·,·,9.1*,·,15.2,8.9
CCC(C)(C)n1nnnc1C(c1ccccn1)N1CCCCC1 (configuration not stated),9.6,-31.2,-1.3,257.0,4.1,-0.2
O=C(CCN1C(=O)/C(=C/c2ccccc2)SC1=S)NCCc1ccc(O)cc1,·,·,9.3*,449.9,4.7,-0.3
CN(C)CCCN(C(=O)COc1ccc(Cl)cc1)c1nc2ccc(F)cc2s1,1.1,-43.4,0.9,131.2,5.6,33.7
COc1ccc(N2C(=O)C(Cl)=C(Nc3ccc(OC)cc3OC)C2=O)cc1,8.1,-32.4,12.7*,388.5,-3.4,0.1
